Measurements taken from ChEMBL document CHEMBL4359895, “Discovery and biological evaluation of darolutamide derivatives as inhibitors and down-regulators of wild-type AR and the mutants” (Eur J Med Chem, 2019).
Activity calls are given as the source filed them. The rule behind the calls is not given here.

Key:
[1] = system: VCaP; assay: Antitumor activity against castration-resistant human VCaP cells xenografted in BALB/c mouse assessed as tumor growth inhibition at 30 mg/kg, po administered for 40 days; assay type: functional; conditions: 960 h, read-out: TGI
How it was run: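 Castration-resistant VCaP xenografts grown in male BALB/c nude mice. Animals dosed once daily for 40 days alongside a vehicle group. Tumor volume tracked over time, with tumor weights taken at end. Reported as tumor growth inhibition, mean ± SEM, N = 8-9 per group.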

[2] = system: LNCaP; assay: Inhibition of AR protein expression in human LNCAP cells at 5 to 30 uM incubated for 24 hrs by Western blot analysis; assay type: functional, cell-based
How it was run: (§1)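 LNCaP, VCaP and 22Rv1 cells grown in medium with 10% (v/v) FBS. Treated with compounds or DMSO for 24 h. AR-full and AR splice-variant protein then assessed by western blot.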

[3] = system: CWR22R; assay: Inhibition of AR protein expression in human 22Rv1 cells at 10 to 40 uM incubated for 24 hrs by Western blot analysis; assay type: functional, cell-based; how it was run: as §1
[4] = AUC (0 to t) in Sprague-Dawley rat 30 mg/kg, po measured up to 24 hrs by LC-MS/MS analysis; assay type: ADME, organism-based; parameters: dose 30 mg/kg, time < 24 hr, route oral; conditions: in vivo
How it was run: (§2)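 Rats dosed orally at 30 mg/kg, compound formulated in 10% DMA / 90% PEG200. Plasma levels followed over time to build concentration-time curves, from which T1/2, Tmax, Cmax and AUC were derived.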

[5] = system: LNCaP; assay: Inhibition of AR mRNA level in human LNCAP cells at 5 to 30 uM incubated for 24 hrs by qRT-PCR analysis; assay type: functional, cell-based
How it was run: (§3)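 LNCaP, VCaP and 22Rv1 cells treated with DMSO or compounds for 24 h. AR-full and AR-V7 mRNA measured by qRT-PCR and normalised to GAPDH. Mean ± SD, n = 3, compared with DMSO by two-tailed t test.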

[6] = system: LNCaP; assay: Inhibition of AR splice variant 7 mutant gene expression in human LNCAP cells at 5 to 30 uM incubated for 24 hrs by qRT-PCR analysis; assay type: functional, cell-based; how it was run: as §3
[7] = system: CWR22R; assay: Inhibition of AR mRNA level in human 22Rv1 cells at 10 to 40 uM incubated for 24 hrs by qRT-PCR analysis; assay type: functional, cell-based; how it was run: as §3
[8] = system: LNCaP; assay: Inhibition of AR splice variant 7 mutant expression in human LNCAP cells at 5 to 30 uM incubated for 24 hrs by Western blot analysis analysis; assay type: functional, cell-based; how it was run: as §1
[9] = system: CWR22R; assay: Inhibition of AR splice variant 7 mutant expression in human 22Rv1 cells at 10 to 40 uM incubated for 24 hrs by Western blot analysis analysis; assay type: functional, cell-based; how it was run: as §1
[10] = system: CWR22R; assay: Inhibition of AR splice variant 7 mutant gene expression in human 22Rv1 cells at 10 to 40 uM incubated for 24 hrs by qRT-PCR analysis; assay type: functional, cell-based; how it was run: as §3
[11] = Half life in Sprague-Dawley rat 30 mg/kg, po measured up to 24 hrs by LC-MS/MS analysis; assay type: ADME, organism-based; conditions: in vivo; how it was run: as §2
[12] = system: LNCaP; assay: Inhibition of AR protein expression in human LNCAP cells at 5 to 20 uM incubated for 24 hrs by Western blot analysis; assay type: functional, cell-based; how it was run: as §1
[13] = system: CWR22R; assay: Inhibition of AR mRNA level in human 22Rv1 cells at 10 to 30 uM incubated for 24 hrs by qRT-PCR analysis; assay type: functional, cell-based; how it was run: as §3
[14] = system: CWR22R; assay: Inhibition of AR splice variant 7 mutant gene expression in human 22Rv1 cells at 10 to 30 uM incubated for 24 hrs by qRT-PCR analysis; assay type: functional, cell-based; how it was run: as §3

| AUC(0-t) at 24 h [4] [ng·h/mL] | half-life [11] [h] | SMILES | inhibition in vivo at 30 mg/kg [1] [%] | inhibition [2] | inhibition [3] | inhibition [5] | inhibition [6] | inhibition [7] | inhibition [8] | inhibition [9] | inhibition [10] | inhibition [12] | inhibition [13] | inhibition [14] |
| --- | --- | --- | --- | --- | --- | --- | --- | --- | --- | --- | --- | --- | --- | --- |
| 7280 | 1.79 | C[C@@H](Cn1ccc(-c2ccc(C#N)c(Cl)c2)n1)Nc1ncnc2nc[nH]c12 | 64.7 | Active | Active | Active | Active | Active | Active | Active | Active |  |  |  |
|  |  | C[C@@H](Cn1ccc(-c2ccc(C#N)c(Cl)c2)n1)Nc1cccc2ncccc12 |  |  |  |  |  |  |  |  |  | Active | Active | Active |
